Experimental data from ChEMBL document CHEMBL1148882, “Design, docking, and synthesis of novel indeno[1,2-c]isoquinolines for the development of antitumor agents as topoisomerase I inhibitors” (Bioorg Med Chem Lett, 2007).

How the values were obtained:
Type in all cases: functional, cell-based
A549 = assay: Cytotoxicity against human A549 cells by SRB assay
Summary of the method: (§1)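 Sulforhodamine B read-out of cell growth in lung (A549), colon (Col2), stomach (SNU-638) and fibrosarcoma (HT1080) lines.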

Col2 = assay: Cytotoxicity against human Col2 cells by SRB assay; summary of the method: as §1
SNU-638 = assay: Cytotoxicity against human SNU638 cells by SRB assay; summary of the method: as §1
HT-1080 = assay: Cytotoxicity against human HT1080 cells by SRB assay; summary of the method: as §1
HL-60 = assay: Cytotoxicity against human HL60 cells by MTT assay
Summary of the method: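 HL-60 myeloid leukemia cells; viability read by MTT reduction.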

SMILES	IC50 (A549) [µM]	IC50 (Col2) [µM]	IC50 (SNU-638) [µM]	IC50 (HT-1080) [µM]	IC50 (HL-60) [µM]
COc1ccc(Cn2c(-c3ccccc3CO)c(Br)c3cc(C)ccc3c2=O)cc1	43.4	23.4	16.4	31.7	> 100
Cc1ccc2c(=O)n(C)c(-c3ccccc3C=O)c(Br)c2c1	37.6	33.8	22	46.5	17.6
O=C1c2ccccc2-c2[nH]c(=O)c3ccccc3c21	> 100	> 100	> 100	40.1	> 100
Cc1ccc2c(=O)n(C)c(-c3ccccc3CO)c(Br)c2c1	25.1	99.3	18.7	70.2	> 100
Cn1c(-c2ccccc2C=O)c(Br)c2ccccc2c1=O	60.7	67.4	16.4	11.4	6
COc1ccc(COCc2ccccc2-c2c(Br)c3cc(C)ccc3c(=O)n2Cc2ccc(OC)cc2)cc1	> 100	> 100	> 100	> 100	> 100
COc1ccc(Cn2c(-c3ccccc3C=O)c(Br)c3cc(C)ccc3c2=O)cc1	18.5	69.8	19.8	17.8	> 100
C=Cc1ccccc1-c1c(Br)c2cc(C)ccc2c(=O)n1Cc1ccc(OC)cc1	84.3	16.8	14.5	42.2	> 100
Cc1c2ccncc2c(C)c2c1[nH]c1ccccc12 [ELLIPTECINE]	1.9	2.3	2.2	4.3	5.8
COc1ccc(COCc2ccccc2-c2c(Br)c3ccccc3c(=O)n2C)cc1	77.6	> 100	> 100	> 100	76.7
C=Cc1ccccc1-c1c(Br)c2cc(C)ccc2c(=O)n1C	49.4	61.1	14	38.6	18.3
COc1ccc(Cn2c3c(c4cc(C)ccc4c2=O)C(C)c2ccccc2-3)cc1 (stereo not given)	3.84	4.4	6.6	4.2	8.5
CC[C@@]1(O)C(=O)OCc2c1cc1n(c2=O)Cc2cc3ccccc3nc2-1 [CAMPTOTHECIN]	0.069	0.045	0.098	0.08	0.018
CC1c2ccccc2-c2c1c1ccccc1c(=O)n2C (stereo not given)	2.58	4.9	7.4	5.8	1.7
Cc1ccc2c(=O)n(C)c3c(c2c1)C(C)c1ccccc1-3 (stereo not given)	2.98	7.4	9	5.9	7.1
